CHRM5 agonist: CHRM5 agonism in calcium assay | AID 624037 | 0.19% of 360,000 active | activation, % at 3 µM | CHO-K1 hM5 cells, Fluo-8 calcium fluorescence; 0% DMSO wells, 100% maximal acetylcholine response;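 active = activation above the run's mean over test compounds plus 3 SD, cut at about 23% in these data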;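 note: signal is peak over basal fluorescence ratio across the kinetic read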
CHRM4 PAM: potentiates acetylcholine response at human M4 receptor; CHO-K1 hM4/Gqi5, Fluo-8 calcium fluorescence, ACh EC20; 0% = ACh EC20, 100% = maximal ACh; AID 624126; 0.4% of 360,000 active; activation, % at 3 µM;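 active = activation above its plate's cutoff, the mean activation of sample wells plus 3 SD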
Target sequence (P08173 whole entry, looked up): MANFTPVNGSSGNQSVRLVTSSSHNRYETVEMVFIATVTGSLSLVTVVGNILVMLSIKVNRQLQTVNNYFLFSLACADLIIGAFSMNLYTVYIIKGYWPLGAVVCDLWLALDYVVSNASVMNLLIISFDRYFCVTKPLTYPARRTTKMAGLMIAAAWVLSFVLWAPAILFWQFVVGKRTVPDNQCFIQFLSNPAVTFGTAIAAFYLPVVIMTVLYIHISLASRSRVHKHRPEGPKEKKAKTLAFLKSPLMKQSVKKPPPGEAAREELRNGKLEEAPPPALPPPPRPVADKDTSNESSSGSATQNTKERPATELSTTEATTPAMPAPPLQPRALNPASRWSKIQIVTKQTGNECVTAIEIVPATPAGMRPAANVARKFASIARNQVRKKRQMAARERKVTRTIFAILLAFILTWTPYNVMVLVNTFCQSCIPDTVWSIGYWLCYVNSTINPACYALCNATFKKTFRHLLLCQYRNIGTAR
CHRM4 agonist: CHRM4 agonism in calcium assay; activation, % at 3 µM; CHO-K1 hM4/Gqi5, Fluo-8 calcium fluorescence; vehicle 0%, full acetylcholine response 100%; AID 624127; 0.14% of 360,000 active;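 active = activation above the run mean over all test wells plus 3 SD, cut at about 32% in these data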;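 note: peak over basal fluorescence ratio per well then scaled between controls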
CHRM5 antagonist: blocks acetylcholine activation of human M5 receptor; inhibition, % at 3 µM; CHO-hM5 cells, Fluo-8 calcium fluorescence, ACh EC80; 0.59% of 360,000 active; AID 624040; P08912;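 active = inhibition above a per-plate cutoff, the mean of that plate's test compounds plus 3 SD, cut at about 27% in these data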
CHRM5 PAM: potentiates acetylcholine response at human M5 receptor | P08912 | CHO-K1 hM5, Fluo-8 calcium, ACh EC20 PAM; 0% = ACh EC20, 100% = ACh EC100 | activation, % at 3 µM | 0.3% of 360,000 active | AID 624038;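 active = activation above the run cutoff, the mean activation of all test compounds plus 3 SD, cut at about 18% in these data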
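System: CHO-K1 cell line with stable human muscarinic M5 receptor expression | Also added: EC20 acetylcholine as agonist stimulus | Compound: One concentration, 3 µM final (nominal) | Timing: Fluo-8 loading 80 min at 37 °C plus 30 min room temperature | Measured by: Fluo-8 calcium dye fluorescence, kinetic read | Read-out basis: % activation, ACh-normalized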
M4 antag: antagonists of human muscarinic M4 receptor (CHRM4). CHO-hM4 cells, ACh EC80, Fluo-8 calcium fluorescence. inhibition, % at 3 µM. 0.73% of 360,000 active. AID 624125;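 active = inhibition above its plate's cutoff, the mean inhibition of sample wells plus 3 SD, cut at about 27% in these data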
Of the large screens only hits and unclear results are named; the others gave an inactive call. Only some compounds are listed: those with a hit (about 1.8% of all), similar ones and a draw of the others.

COc1ccc(Br)c(Cn2c(C)c(C(=O)NCc3cccc([N+](=O)[O-])c3)sc2=O)c1	M4 antag 31
C=CCOc1cccc(C(=O)/C=C2/C(=O)Nc3ccccc32)c1	none
NCCCCCc1nnc(SCc2ccc(Cl)c(Cl)c2)o1	CHRM5 antagonist 35.9, M4 antag 67.0
O=C1N[C@H](Cc2ccccc2)COC(=O)[C@H](Cc2ccc(F)cc2)C/C=C\C[C@@H]1CC(=O)N(CCO)Cc1ccccc1	none
CNCCC=C1c2ccccc2CCc2ccccc21	CHRM5 antagonist 93, M4 antag 67
CN(C)CCCOC(=O)c1ccccc1Cl	none
CN(C)CCCN1c2ccccc2Sc2ccc(C(F)(F)F)cc21	CHRM5 antagonist 98, M4 antag 83
Fc1ccccc1COc1ccc(Br)cc1CNCc1ccncc1	M4 antag 37
CC1CN(S(=O)(=O)c2cccc(C(=O)NCc3ccccn3)c2)CC(C)O1 (stereo not drawn)	none
O/C(=C\c1nc2ccccc2[nH]1)c1cccs1	none
Cc1cc(NC(=O)c2cc([N+](=O)[O-])cc([N+](=O)[O-])c2)no1	CHRM4 PAM 14.6
O=C(NCN1CCOCC1)c1cnccn1	none
CC(C)CC(=O)N1CCN(Cc2ccccc2Cl)CC1	none
C[C@@H](NC(=O)c1nc[nH]c1C(=O)NCC(=O)OCc1ccccc1)c1ccccc1	CHRM5 antagonist 27.8
C=CCC(CC=C)(NC(=O)c1ccccc1)c1ccccc1	none
CCCc1nc2n[nH]c(N)c2c2c1CCC2	none
Cc1ccc(S(=O)(=O)N2c3ccccc3OCC2C(C)(C)C)cc1 (stereo not drawn)	CHRM5 PAM 20.7
O=C(N/C(=C/c1ccc(Cl)cc1)c1nc2ccccc2[nH]1)c1ccco1	none
COc1cc(/C=C/C(O)=C/C(=O)/C=C/c2ccc(O)cc2)ccc1O	CHRM5 agonist 48, CHRM4 agonist 50, CHRM5 antagonist 41, M4 antag 27
O=C(NC(=S)N1CCCC1)c1ccc(Cl)cc1Cl	none
CCOC(=O)C1CCCN(c2cc(=O)n(Cc3ccc(F)cc3)c(=O)[nH]2)C1 (stereo not drawn)	CHRM5 agonist 24
Cc1ccsc1C(=O)N(C)CC(=O)Nc1ccccc1Br	none
CCOc1ccc(C(=O)NCCCn2ccnc2)cc1	CHRM5 PAM 18.1
CN1CCN(c2ccc(-c3ccnn3C(=O)Nc3cccc(C(F)(F)F)c3)cc2)CC1	CHRM5 antagonist 28
O=C1CCCc2c1nc(-c1ccc([N+](=O)[O-])cc1)n2O	none
CN1CCN(C2=Cc3ccccc3Sc3cc(F)c(Cl)cc32)CC1	M4 antag 28.7
COCCNC(=O)c1cccc(OC2CCN(Cc3ccc(C(C)C)cc3)CC2)c1	none
O=C(CNC(=O)c1nc[nH]c1C(=O)N1CCNCC1)OCc1ccccc1	none
CC(C)n1c(SCC(=O)NC2CCCCC2)nnc1-c1ccco1	none
CC(C)CC(=NNC(=O)c1ccncc1)c1cc(Cl)ccc1O	CHRM5 agonist 38, CHRM4 agonist 40
COC(=O)c1ccc(CN2CCC(CO)(CCOc3ccccc3)CC2)cc1	CHRM5 antagonist 27, M4 antag 48
CCCCNc1c(-c2cccc(-c3ccc(OC)cc3)c2)nc2cc(C)ccn12	CHRM5 antagonist 28, M4 antag 42

Source: PubChem BioAssay
